Data as given in ChEMBL document CHEMBL1949575, “Sclareol exhibits anti-inflammatory activity in both lipopolysaccharide-stimulated macrophages and the λ-carrageenan-induced paw edema model” (J Nat Prod, 2012).
≈ marks a conversion by molar mass, not a printed value. Calls of active or inactive are those of the source. No cut-off for these calls is given here.

Assays:
[1] = system: Mus musculus; test: Antiinflammatory activity in ICR mouse assessed as inhibition of carrageenan-induced paw edema at 10 mg/kg, ip administered 30 mins before carrageenan challenge measured after 3 hrs by plethysmometer analysis; format: functional, organism-based; set-up: dose 10 mg/kg
Outline: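 Male ICR mice (n = 6) received saline, indomethacin 10 mg/kg or drug i.p. 30 min before 50 μL of 1% carrageenan in the right hind paw. Paw volume was read by plethysmometer immediately and at 1−5 h. Swelling was expressed as the ratio of right paw volume after carrageenan to volume before.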

[2] = system: Mus musculus; test: Antiinflammatory activity in ICR mouse assessed as inhibition of carrageenan-induced TNFalpha level in paw serum at 5 to 10 mg/kg, ip administered 30 mins before carrageenan challenge measured after 5 hrs by ELISA
[3] = Cytotoxicity against human breast cancer cells; format: functional, cell-based; settings: Cancer cell lines
[4] = system: Mus musculus; test: Antiinflammatory activity in ICR mouse assessed as inhibition of carrageenan-induced iNOS protein expression in paw at 10 mg/kg, ip administered 30 mins before carrageenan challenge by Western blotting relative to control; format: functional; settings: route intraperitoneal
Outline: (§1)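 Male ICR mice (18−25 g, n = 6 per group) given drug or saline i.p. 30 min before 50 μL of 1% carrageenan into the right hind paw plantar side. Paw soft tissue was homogenized in CHAPS buffer with protease inhibitors. About 30 μg protein run on 10% SDS-PAGE, immunoblotted for iNOS or COX-2, ECL detection, normalized to β-actin. Indomethacin 10 mg/kg as positive control.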

[5] = system: Mus musculus; test: Antiinflammatory activity in ICR mouse assessed as inhibition of carrageenan-induced decrease in SOD activity in liver at 5 mg/kg, ip administered 30 mins before carrageenan challenge measured after 5 hrs; format: functional, organism-based; set-up: dose 5 mg/kg
Outline: (§2)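 Liver catalase, SOD and GPx activities determined 5 h after intrapaw carrageenan in ICR mice given drug i.p. 30 min beforehand. Indomethacin 10 mg/kg as positive control.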

[6] = system: HCT-116; test: Cytotoxicity against human HCT116 cells; format: functional, cell-based
[7] = system: RAW264.7; test: Antiinflammatory activity in mouse RAW264.7 cells assessed as inhibition of LPS-induced nitric oxide production treated 1 hr before LPS challenge measured after 24 hrs by Griess method; format: functional, cell-based
Outline: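 RAW264.7 cells preincubated 1 h with drug at 0, 1, 5 or 10 μg/mL, then co-treated with 100 ng/mL LPS at 37 °C for 24 h. Culture medium mixed 1:1 with Griess reagent (1% sulfanilamide, 0.1% naphthyl ethylenediamine, 5% phosphoric acid), 10 min at room temperature, absorbance 540 nm against a nitrite standard curve.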

[8] = system: Mus musculus; test: Antiinflammatory activity in ICR mouse assessed as inhibition of carrageenan-induced decrease in GPx activity in liver at 5 mg/kg, ip administered 30 mins before carrageenan challenge measured after 5 hrs; format: functional, organism-based; set-up: dose 5 mg/kg; outline: as §2
[9] = system: Mus musculus; test: Antiinflammatory activity in ICR mouse assessed as inhibition of carrageenan-induced neutrophil infiltration in paw at 10 mg/kg, ip administered 30 mins before carrageenan challenge; format: functional, organism-based; set-up: dose 10 mg/kg
[10] = system: PBMC; test: Cytotoxicity against human PBMC; format: cell-based
[11] = system: Mus musculus; test: Antiinflammatory activity in ICR mouse assessed as inhibition of carrageenan-induced malondialdehyde level in paw serum at 1 mg/kg, ip administered 30 mins before carrageenan challenge measured after 5 hrs by TRARS method; format: functional, organism-based; set-up: dose 1 mg/kg
Outline: (§3)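 Carrageenan (1%, 50 μL intraplantar) given to ICR mice 30 min after i.p. dosing; right hind paws dissected at end and kept at −80 °C. Malondialdehyde measured by thiobarbituric acid reaction under acidic high-temperature conditions, red TBARS complex read at 532 nm.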

[12] = system: Mus musculus; test: Antiinflammatory activity in ICR mouse assessed as inhibition of carrageenan-induced nitric oxide level in paw serum at 1 to 10 mg/kg, ip administered 30 mins before carrageenan challenge measured after 5 hrs by Griess method; format: functional, organism-based
Outline: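 Mice pretreated i.p. 30 min before intraplantar 1% carrageenan; samples taken 5 h after injection. Homogenates diluted fourfold in water, deproteinized with zinc sulfate to a final 15 mg/mL, centrifuged at 10000g for 5 min. Supernatant mixed 1:1 with Griess reagent, 10 min at room temperature, A540. Nitrite quantified against a sodium nitrite standard curve.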

[13] = system: RAW264.7; test: Antiinflammatory activity in mouse RAW264.7 cells assessed as inhibition of LPS-induced iNOS expression at 5 to 10 ug/ml by Western blotting; format: functional, cell-based
Outline: (§4)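 RAW264.7 macrophages in DMEM with 10% FBS were pretreated 1 h with drug (0−10 μg/mL), then co-stimulated with 100 ng/mL LPS for 24 h. Lysates (ice-cold Triton lysis buffer, pH 7.9) were blotted for iNOS or COX-2, with about 30 μg protein per lane and ECL detection. Bands normalized to β-actin, expressed relative to the LPS-only group as 100%.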

[14] = system: Mus musculus; test: Antiinflammatory activity in ICR mouse assessed as inhibition of carrageenan-induced malondialdehyde level in paw at 10 mg/kg, ip administered 30 mins before carrageenan challenge by TRARS method; format: functional, organism-based; set-up: dose 10 mg/kg; outline: as §3
[15] = Cytotoxicity against human leukemia cells; format: functional, cell-based; settings: Leukemia cell
[16] = system: RAW264.7; test: Cytotoxicity against LPS-stimulated mouse RAW264.7 cells assessed as cell viability at 10 ug/ml treated 1 hr before LPS challenge measured after 24 hrs by MTT assay; format: cell-based; settings: raw264.7, 24 h
Outline: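 RAW264.7 cells (2 × 10^5/well) grown 1 day to near confluence, pretreated 1 h with drug (0−10 μg/mL), then co-stimulated with 100 ng/mL LPS for 24 h. After DPBS washes, cells got 0.5 mg/mL MTT for 2 h at 37 °C, then DMSO for 30 min, and absorbance was read at 570 nm.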

[17] = system: RAW264.7; test: Antiinflammatory activity in mouse RAW264.7 cells assessed as inhibition of LPS-induced COX2 expression at 5 to 10 ug/ml by Western blotting; format: functional, cell-based; outline: as §4
[18] = system: Mus musculus; test: Antiinflammatory activity in ICR mouse assessed as inhibition of carrageenan-induced decrease in CAT activity in liver at 5 mg/kg, ip administered 30 mins before carrageenan challenge measured after 5 hrs; format: functional, organism-based; set-up: dose 5 mg/kg; outline: as §2
[19] = system: Mus musculus; test: Antiinflammatory activity in ICR mouse assessed as inhibition of carrageenan-induced COX2 protein expression in paw at 10 mg/kg, ip administered 30 mins before carrageenan challenge by Western blotting relative to control; format: functional; settings: route intraperitoneal; outline: as §1
[20] = system: Mus musculus; test: Antiinflammatory activity in ICR mouse assessed as inhibition of carrageenan-induced decrease in GPx activity in liver at 10 mg/kg, ip administered 30 mins before carrageenan challenge measured after 5 hrs; format: functional, organism-based; set-up: dose 10 mg/kg; outline: as §2
[21] = system: Mus musculus; test: Antiinflammatory activity in ICR mouse assessed as inhibition of carrageenan-induced decrease in SOD activity in liver at 10 mg/kg, ip administered 30 mins before carrageenan challenge measured after 5 hrs; format: functional, organism-based; set-up: dose 10 mg/kg; outline: as §2
[22] = system: Mus musculus; test: Antiinflammatory activity in ICR mouse assessed as inhibition of carrageenan-induced decrease in CAT activity in liver at 10 mg/kg, ip administered 30 mins before carrageenan challenge measured after 5 hrs; format: functional, organism-based; set-up: dose 10 mg/kg; outline: as §2
[23] = system: Mus musculus; test: Antiinflammatory activity in ICR mouse assessed as inhibition of carrageenan-induced TNFalpha level in paw serum at 10 mg/kg, ip administered 30 mins before carrageenan challenge measured after 5 hrs by ELISA; format: functional, organism-based; set-up: dose 10 mg/kg
Outline: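 ICR mice (n = 6) dosed i.p. 30 min before intraplantar 1% carrageenan; blood collected at sacrifice and stored at −80 °C. Serum TNF-α quantified by commercial ELISA, reported in pg/mL from the standard-curve regression. Indomethacin 10 mg/kg as reference.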

[24] = system: Mus musculus; test: Antiinflammatory activity in ICR mouse assessed as inhibition of carrageenan-induced malondialdehyde level in paw serum at 10 mg/kg, ip administered 30 mins before carrageenan challenge measured after 5 hrs by TRARS method; format: functional, organism-based; set-up: dose 10 mg/kg; outline: as §3

C=C[C@](C)(O)CC[C@@H]1[C@@]2(C)CCCC(C)(C)[C@@H]2CC[C@@]1(C)O [SCLAREOL]
inhibition [1]: Active | inhibition [2]: Active | IC50 [3]: 7 µg/mL (≈ 22.7 µM) | inhibition in vivo at 10 mg/kg [4]: 69.6% | inhibition [5]: Active | IC50 [6]: 10.6 µg/mL (≈ 34.4 µM) | inhibition [7]: Dose-dependent effect | inhibition [8]: Active | inhibition [9]: Active | IC50 [10]: 10.7 µg/mL (≈ 34.7 µM) | inhibition [11]: Active | inhibition [12]: Active | inhibition [13]: Active | inhibition [14]: Active | IC50 [15]: 6 µg/mL (≈ 19.4 µM) | Activity [16]: Non-toxic | inhibition [17]: Active | inhibition [18]: Active | inhibition in vivo at 10 mg/kg [19]: 70.3%

COc1ccc2c(c1)c(CC(=O)O)c(C)n2C(=O)c1ccc(Cl)cc1 [INDOMETHACIN]
inhibition [1]: Active | inhibition [20]: Active | inhibition in vivo at 10 mg/kg [4]: 61.5% | inhibition [9]: Active | inhibition [21]: Active | inhibition [22]: Active | inhibition [23]: Active | inhibition [24]: Active | inhibition in vivo at 10 mg/kg [19]: 58.1%
